Test results published in ChEMBL document CHEMBL5608194, “Novel neuroprotective 5,6-dihydropyrido[2',1':2,3]imidazo[4,5-c]quinoline derivatives acting through cholinesterase inhibition and CB2 signaling modulation” (Eur J Med Chem, 2024).

Key:
SH-SY5Y [1] = experiment: Neuroprotective activity against ATRA-differentiated and 3-NPA induced cell death in human SH-SY5Y cells assessed as cell death at 1 uM incubated for 48 hrs by propidium iodide staining based fluorescence assay (reference value: 100%); assay type: functional
Outline: (§1)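 ATRA-differentiated SH-SY5Y co-treated with compound and 20 mM 3-nitropropionic acid for 48 h; cell death by propidium iodide fluorescence, 3-NPA-treated signal set to 100 %.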

SH-SY5Y [2] = experiment: Neuroprotective activity against ATRA-differentiated and MPP+ induced cell death in human SH-SY5Y cells assessed as cell death at 1 uM incubated for 24 hrs by propidium iodide staining based fluorescence assay (reference value: 100%); assay type: functional
Outline: (§2)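 ATRA-differentiated SH-SY5Y co-treated with compound and 5 mM MPP+ for 24 h; cell death by propidium iodide fluorescence, MPP+-treated signal set to 100 %.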

SH-SY5Y [3] = experiment: Neuroprotective activity against ATRA-differentiated and MPP+ induced cell death in human SH-SY5Y cells assessed as cell death at 0.1 uM incubated for 24 hrs by propidium iodide staining based fluorescence assay (reference value: 100%); assay type: functional; outline: as §2
SH-SY5Y [4] = experiment: Neuroprotective activity against ATRA-differentiated and 3-NPA induced cell death in human SH-SY5Y cells assessed as cell death at 0.1 uM incubated for 48 hrs by propidium iodide staining based fluorescence assay (reference value: 100%); assay type: functional; outline: as §1
SH-SY5Y [5] = experiment: Cytotoxicity against human SH-SY5Y cells assessed as cell death at 10 uM incubated for 72 hrs by propidium iodide staining based fluorescence assay; assay type: toxicity
Outline: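 SH-SY5Y differentiated to neuron-like phenotype with 10 μM all-trans retinoic acid for 48 h, 20 000 cells/well. Compounds from DMSO stocks (DMSO ≤0.5 %) added, then 72 h exposure. Control wells lysed with 1 % Triton X-100 for 1 min, then all wells stained with propidium iodide for fluorescence read-out. Dead-cell proportion expressed relative to Triton X-100-treated control.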

SH-SY5Y [6] = experiment: Neuroprotective activity against ATRA-differentiated and 3-NPA induced cell death in human SH-SY5Y cells assessed as cell death at 10 uM incubated for 48 hrs by propidium iodide staining based fluorescence assay (reference value: 100%); assay type: functional; outline: as §1
SH-SY5Y [7] = experiment: Neuroprotective activity against ATRA-differentiated and MPP+ induced cell death in human SH-SY5Y cells assessed as cell death at 10 uM incubated for 24 hrs by propidium iodide staining based fluorescence assay (reference value: 100%); assay type: functional; outline: as §2
SH-SY5Y [8] = experiment: Cytotoxicity against human SH-SY5Y cells at 10 uM; assay type: toxicity, cell-based
Outline: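 SH-SY5Y differentiated to neuron-like phenotype with 10 μM all-trans retinoic acid for 48 h, 20 000 cells/well, then exposed to compound for 72 h (DMSO ≤0.5 %). Propidium iodide exclusion fluorescence; dead-cell proportion expressed relative to Triton X-100 (1 %, 1 min) lysed control.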

SH-SY5Y [9] = experiment: Potentiation of MPP+ induced toxicity in human SH-SY5Y cells assessed as increase in cell death at 10 uM; assay type: cell-based
Outline: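 Neuron-like SH-SY5Y co-treated for 24 h with 5 mM MPP+, compound and CB2 inverse agonist AM630 or antagonist SR144528 at 0.1, 1 or 10 μM; CB2 ligands also tested alone and with MPP+; cell death read-out; triplicates on three independent days.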

Acetylcholinesterase = Acetylcholinesterase (Electrophorus electricus, UniProt O42275); experiment: Inhibition of electric eel AChE using acetylthiocholine as substrate by Ellman's method
SH-SY5Y [10] = experiment: Inhibition of MPP+ induced superoxide radical production in human SH-SY5Y cells at 10 uM incubated for 24 hrs by microplate reader assay (reference value: 100%); assay type: functional
Outline: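 Neuron-like SH-SY5Y co-treated with 5 mM MPP+ and compound for 24 h; centrifuged at 500 × g, medium replaced with 10 μM dihydroethidium in PBS for 30 min, fluorescence 500/580 nm; MPP+ signal set to 100 %; triplicates on at least four independent days.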

SH-SY5Y [11] = experiment: Neuroprotective activity against ATRA-differentiated and MPP+ induced cell death in human SH-SY5Y cells assessed as cell death at 10 uM by LDH release assay (reference value: 100%); assay type: functional
Outline: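 ATRA-differentiated SH-SY5Y co-treated with 5 mM MPP+ and compound; cell death by commercial LDH release kit; MPP+ value set to 100 %; triplicates on at least three independent days.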

SH-SY5Y [12] = experiment: Inhibition of MPP+ induced mitochondrial superoxide radical production in human SH-SY5Y cells at 10 uM incubated for 24 hrs by MitoSOX staining based microplate reader assay (reference value: 100%); assay type: functional
Outline: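 Neuron-like SH-SY5Y (20 000 cells/well) co-treated with 5 mM MPP+ and compound for 24 h; plates centrifuged, medium replaced by 5 μM MitoSOX in HBSS, 30 min at 37 °C, fluorescence 500/580 nm; MPP+ signal set to 100 %; triplicates on at least four independent days.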

[13] = Selectivity index, ratio of IC50 for electric eel AChE to IC50 for equine serum BChE
Outline: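 Ratio of IC50 values from modified Ellman spectrophotometric assays with electric eel AChE and equine serum BChE. Each used enzyme at 0.2 U/mL final, acetylthiocholine or butyrylthiocholine at 40 μM, and DTNB at 100 μM. Inhibitors were dissolved in DMSO, diluted in water, and tested at five concentrations in triplicate. IC50 came from regression of v0/vi against inhibitor concentration.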

SH-SY5Y [14] = experiment: Neuroprotective activity against MPP+ induced cell death in human SH-SY5Y cells assessed as cell death at 10 uM by YOPRO-1 staining based assay; assay type: functional
Outline: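 Neuron-like SH-SY5Y co-treated with compound and 5 mM MPP+ for 24 h; centrifuged at 500 × g, medium replaced by 1 μM YO-PRO1 in PBS for 15 min at room temperature; fluorescence 488/530 nm; MPP+ signal set to 100 %; triplicates on at least three independent days.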

SH-SY5Y [15] = experiment: Inhibition of MPP+ induced mitochondrial depolarization in human SH-SY5Y cells at 0.1 uM incubated for 2 hrs by JC10 staining based confocal laser scanning microscopy; assay type: functional
Outline: (§3)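 ATRA-differentiated SH-SY5Y co-treated with 5 mM MPP+ and compound for 2 h; mitochondrial membrane potential by JC10 ratiometric red/green signal (plate) and confocal imaging of JC10-stained cells (50 000 cells/well slides); DMSO control set to 100 %; triplicates on three independent days.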

Cholinesterase = Cholinesterase (Equus caballus, UniProt P81908); experiment: Inhibition of equine serum BChE using butyrylthiocholine as substrate by Ellman's method
Outline: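 Equine serum BChE (0.2 U/mL final) with 40 μM butyrylthiocholine and 100 μM DTNB, modified Ellman spectrophotometry; compounds from DMSO diluted in water, five inhibitor concentrations; IC50 from regression of v0/vi versus inhibitor concentration; triplicate.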

SH-SY5Y [16] = experiment: Inhibition of MPP+ induced mitochondrial depolarization in human SH-SY5Y cells at 1 uM incubated for 2 hrs by JC10 staining based confocal laser scanning microscopy; assay type: functional; outline: as §3
SH-SY5Y [17] = experiment: Neuroprotective activity against MPP+ induced cell death in human SH-SY5Y cells assessed as cell death at 10 uM incubated for 24 hrs by Cas-3, 7 staining based assay; assay type: functional
Outline: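 Caspase-3/7 activation with Ac-DEVD-AFC substrate after 24 h co-treatment of neuron-like SH-SY5Y with compound and 5 mM MPP+; MPP+ signal set to 100 %; triplicates on at least three independent days.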

Sequence of Cholinesterase (P81908 whole entry): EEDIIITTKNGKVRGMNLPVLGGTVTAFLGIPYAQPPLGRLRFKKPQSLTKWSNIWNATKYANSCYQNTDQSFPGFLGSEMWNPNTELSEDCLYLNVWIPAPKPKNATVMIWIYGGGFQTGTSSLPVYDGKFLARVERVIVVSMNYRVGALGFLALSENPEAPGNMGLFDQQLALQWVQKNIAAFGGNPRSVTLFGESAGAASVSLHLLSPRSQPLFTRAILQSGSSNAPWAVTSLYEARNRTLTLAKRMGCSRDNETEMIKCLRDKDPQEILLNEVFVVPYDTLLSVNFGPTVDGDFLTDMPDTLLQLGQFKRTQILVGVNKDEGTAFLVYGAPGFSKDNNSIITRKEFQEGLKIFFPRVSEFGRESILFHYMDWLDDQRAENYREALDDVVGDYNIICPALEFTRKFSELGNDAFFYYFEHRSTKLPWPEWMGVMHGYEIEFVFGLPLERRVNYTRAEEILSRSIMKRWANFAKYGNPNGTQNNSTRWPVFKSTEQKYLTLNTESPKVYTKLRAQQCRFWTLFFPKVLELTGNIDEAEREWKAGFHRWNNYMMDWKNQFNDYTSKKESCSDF
Sequence of Acetylcholinesterase (O42275 whole entry): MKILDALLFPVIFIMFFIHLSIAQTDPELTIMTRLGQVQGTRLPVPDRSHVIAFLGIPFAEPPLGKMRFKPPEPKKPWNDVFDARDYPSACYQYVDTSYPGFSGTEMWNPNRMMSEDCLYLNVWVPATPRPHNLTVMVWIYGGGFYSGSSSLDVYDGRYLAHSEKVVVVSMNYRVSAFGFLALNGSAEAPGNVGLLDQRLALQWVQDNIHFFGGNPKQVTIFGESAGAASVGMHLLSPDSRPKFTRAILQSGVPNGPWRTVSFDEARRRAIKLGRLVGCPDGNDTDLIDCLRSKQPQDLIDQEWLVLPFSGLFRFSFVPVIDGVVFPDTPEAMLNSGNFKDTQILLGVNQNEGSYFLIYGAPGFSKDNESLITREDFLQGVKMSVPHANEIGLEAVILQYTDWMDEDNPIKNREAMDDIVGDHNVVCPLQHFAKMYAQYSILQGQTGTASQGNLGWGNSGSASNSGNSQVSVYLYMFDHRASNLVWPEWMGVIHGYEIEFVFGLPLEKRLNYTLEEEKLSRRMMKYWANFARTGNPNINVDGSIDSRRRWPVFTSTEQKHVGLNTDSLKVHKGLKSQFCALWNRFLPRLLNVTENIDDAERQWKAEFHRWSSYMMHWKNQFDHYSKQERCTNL

Structure (SMILES)	Activity (SH-SY5Y [1])	Activity (SH-SY5Y [2])	Activity (SH-SY5Y [3])	Activity (SH-SY5Y [4])	Activity (SH-SY5Y [5])	Activity (SH-SY5Y [6])	Activity (SH-SY5Y [7])	Activity (SH-SY5Y [8])	Activity (SH-SY5Y [9])	IC50 (Acetylcholinesterase)	inhibition at 10 µM (SH-SY5Y [10])	Activity (SH-SY5Y [11])	inhibition at 10 µM (SH-SY5Y [12])	Ratio IC50 [13]	Activity (SH-SY5Y [14])	inhibition at 0.1 µM (SH-SY5Y [15])	IC50 (Cholinesterase)	inhibition at 1 µM (SH-SY5Y [16])	Activity (SH-SY5Y [17])
Cc1cccn2c3c(nc12)-c1ccccc1NC31CCC(C)CC1 (stereo not drawn)	65%	53%	91.8%	86%	9%	64.5%	94%	–	–	–	–	–	–	–	–	–	–	–	–
Cc1ccn2c3c(nc2c1)-c1ccccc1NC3(C)C	62.4%	46.1%	65.7%	86.2%	13%	52.9%	59.7%	–	–	–	–	–	–	–	–	–	–	–	–
Cc1cccn2c3c(nc12)-c1ccccc1NC31CCCC1	65.3%	48%	86.7%	79.2%	8.2%	60.5%	52.8%	–	–	–	–	–	–	–	–	–	–	–	–
Cc1cccn2c3c(nc12)-c1ccccc1NC3(C)C	69.9%	48.6%	79.6%	96.6%	11%	56.4%	70.8%	–	–	–	–	–	–	–	–	–	–	–	–
Cc1cccn2c3c(nc12)-c1ccccc1NC31CCCCC1	66.1%	44.4%	77.7%	76.6%	9.2%	61.8%	45.6%	–	–	–	–	–	–	–	–	–	–	–	–
CC1CCC2(CC1)Nc1ccccc1-c1nc3ccc(Br)cn3c12 (stereo not drawn)	71.3%	52.3%	74.2%	92.1%	9.3%	64%	126.5%	–	–	–	–	–	–	–	–	–	–	–	–
COc1ccc(C(=O)c2c(C)n(CCN3CCOCC3)c3cc(I)ccc23)cc1	–	–	–	–	–	–	–	Toxic	> 12%	–	–	–	–	–	–	–	–	–	–
Brc1ccc2nc3c(n2c1)C1(CCCCCC1)Nc1ccccc1-3	81.4%	43.5%	56.5%	90.7%	13.5%	73.5%	96.4%	–	–	–	–	–	–	–	–	–	–	–	–
c1ccc2c(c1)NC1(CCCC1)c1c-2nc2ccccn12	57.7%	28.2%	63.9%	67.7%	10.1%	54.5%	42.6%	–	–	–	–	–	–	–	–	–	–	–	–
CC(=O)N[C@@H](CS)C(=O)O [ACETYLCYSTEINE]	80.8%	–	–	95.5%	–	37%	–	–	–	–	–	–	–	–	–	–	–	–	–
CC1CCC2(CC1)Nc1ccccc1-c1nc3ccccn3c12 (stereo not drawn)	64.2%	33.6%	67.6%	82.3%	12%	64.5%	97.3%	–	–	–	–	–	–	–	–	–	–	–	–
Cc1ccn2c3c(nc2c1)-c1ccccc1NC31CCCC1	59%	31.9%	73.1%	86.9%	10.4%	48.6%	68.9%	–	–	–	–	–	–	–	–	–	–	–	–
Cc1ccn2c3c(nc2c1)-c1ccccc1NC31CCC(C)CC1 (stereo not drawn)	66.8%	38.4%	61.6%	82.4%	10.9%	67%	105.9%	–	–	–	–	–	–	–	–	–	–	–	–
Cc1cccn2c3c(nc12)-c1ccccc1NC31CCCCCC1	71%	38.8%	67.2%	83.8%	9.3%	60.3%	91.4%	–	–	–	–	–	–	–	–	–	–	–	–
c1ccc2c(c1)NC1(CCCCCC1)c1c-2nc2ccccn12	69.9%	28.6%	45.8%	74%	10.4%	69%	73.6%	–	–	–	–	–	–	–	–	–	–	–	–
Brc1ccc2nc3c(n2c1)C1(CCCCC1)Nc1ccccc1-3	88.4%	56.5%	94.8%	97.7%	12.3%	59.5%	33.9%	–	–	20 µM	65.6%	64.7%	58.8%	1.02	58%	91.7%	19.6 µM	100%	55.8%
